Key:
Format in all cases: functional
SK-MEL-28 = test: Growth inhibition of human SK-MEL-28 cells at 10 uM incubated for 48 hrs by sulforhodamine B assay relative to control; details: SK-MEL-28, 48 h, read-out: GI
In short: (§1)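 NCI single-dose screen: cells grown in RPMI 1640 with 5% FBS and 2 mM L-glutamine, plated at 5,000–40,000 cells/well and preincubated 24 h at 37 °C, 5% CO2. Compounds taken from DMSO stock and tested at final 10 µM for 48 h. Cells fixed with TCA, stained with 0.4% SRB, absorbance read at 515 nm. Percentage growth calculated against untreated controls; controls held DMSO at the same dilution.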

U-251 = test: Growth inhibition of human U251 cells at 10 uM incubated for 48 hrs by sulforhodamine B assay relative to control; details: U-251, 48 h, read-out: GI; in short: as §1
MCF7 = test: Growth inhibition of human MCF7 cells at 10 uM incubated for 48 hrs by sulforhodamine B assay relative to control; details: MCF7, 48 h, read-out: GI
In short: (§2)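 Single-dose screen at 10 μM final: cells in RPMI 1640, 5% FBS, 2 mM L-glutamine, plated 5,000–40,000/well, preincubated 24 h at 37°C, 5% CO2; drug 48 h; adherent cells fixed with 10% TCA, suspension cells with 16% TCA; SRB stain, absorbance 515 nm; percentage growth versus untreated control, with time-zero plates.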

A549 = test: Growth inhibition of human A549/ATCC cells at 10 uM incubated for 48 hrs by sulforhodamine B assay relative to control; details: A549, 48 h, read-out: GI; in short: as §2
T47D = test: Growth inhibition of human T47D cells at 10 uM incubated for 48 hrs by sulforhodamine B assay relative to control; details: read-out: GI; in short: as §1
UACC-62 = test: Growth inhibition of human UACC62 cells at 10 uM incubated for 48 hrs by sulforhodamine B assay relative to control; details: UACC-62, 48 h, read-out: GI; in short: as §1
786-0 = test: Growth inhibition of human 786-0 cells at 10 uM incubated for 48 hrs by sulforhodamine B assay relative to control; details: 786-0, 48 h, read-out: GI; in short: as §2
SNB-19 = test: Growth inhibition of human SNB19 cells at 10 uM incubated for 48 hrs by sulforhodamine B assay relative to control; details: SNB-19, 48 h, read-out: GI; in short: as §1
MDA-MB-231 = test: Growth inhibition of human MDA-MB-231 cells at 10 uM incubated for 48 hrs by sulforhodamine B assay relative to control; details: MDA-MB-231, 48 h, read-out: GI; in short: as §2
NCI-H522 = test: Growth inhibition of human NCI-H522 cells at 10 uM incubated for 48 hrs by sulforhodamine B assay relative to control; details: NCI-H522, 48 h, read-out: GI; in short: as §2
UO-31 = test: Growth inhibition of human UO31 cells at 10 uM incubated for 48 hrs by sulforhodamine B assay relative to control; details: UO-31, 48 h, read-out: GI; in short: as §1
HL-60(TB) = test: Growth inhibition of human HL-60(TB) cells at 10 uM incubated for 48 hrs by sulforhodamine B assay relative to control; details: HL-60, 48 h, read-out: GI
In short: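 Single dose of 10 µM in the NCI ~60-line panel. Cells grown in RPMI 1640 with 5% FBS and 2 mM L-glutamine, plated and pre-incubated 24 h, then exposed 48 h at 37°C under 5% CO2. Suspension cells fixed with TCA (16% final) and stained with sulforhodamine B, A515 read. Reported as percent growth versus untreated control and as GI%.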

NCI/ADR-RES = test: Growth inhibition of human NCI/ADR-RES cells at 10 uM incubated for 48 hrs by sulforhodamine B assay relative to control; details: read-out: GI; in short: as §2
OVCAR-5 = test: Growth inhibition of human OVCAR5 cells at 10 uM incubated for 48 hrs by sulforhodamine B assay relative to control; details: OVCAR-5, 48 h, read-out: GI; in short: as §2
TK-10 = test: Growth inhibition of human TK10 cells at 10 uM incubated for 48 hrs by sulforhodamine B assay relative to control; details: TK-10, 48 h, read-out: GI; in short: as §1
HCT-116 = test: Growth inhibition of human HCT116 cells at 10 uM incubated for 48 hrs by sulforhodamine B assay relative to control; details: HCT-116, 48 h, read-out: GI; in short: as §2
Hs-578T = test: Growth inhibition of human Hs 578T cells at 10 uM incubated for 48 hrs by sulforhodamine B assay relative to control; details: read-out: GI; in short: as §2
HCT-15 = test: Growth inhibition of human HCT15 cells at 10 uM incubated for 48 hrs by sulforhodamine B assay relative to control; details: HCT-15, 48 h, read-out: GI; in short: as §2
ACHN = test: Growth inhibition of human ACHN cells at 10 uM incubated for 48 hrs by sulforhodamine B assay relative to control; details: read-out: GI; in short: as §2
SR = test: Growth inhibition of human SR cells at 10 uM incubated for 48 hrs by sulforhodamine B assay relative to control; details: read-out: GI; in short: as §1
MDA-MB-435 = test: Growth inhibition of human MDA-MB-435 cells at 10 uM incubated for 48 hrs by sulforhodamine B assay relative to control; details: MDA-MB-435, 48 h, read-out: GI; in short: as §2
SK-MEL-2 = test: Growth inhibition of human SK-MEL-2 cells at 10 uM incubated for 48 hrs by sulforhodamine B assay relative to control; details: SK-MEL-2, 48 h, read-out: GI; in short: as §1
CCRF-CEM = test: Growth inhibition of human CCRF-CEM cells at 10 uM incubated for 48 hrs by sulforhodamine B assay relative to control; details: read-out: GI; in short: as §2
OVCAR-4 = test: Growth inhibition of human OVCAR4 cells at 10 uM incubated for 48 hrs by sulforhodamine B assay relative to control; details: OVCAR-4, 48 h, read-out: GI; in short: as §2
SF-539 = test: Growth inhibition of human SF539 cells at 10 uM incubated for 48 hrs by sulforhodamine B assay relative to control; details: SF-539, 48 h, read-out: GI; in short: as §1
LOX IMVI = test: Growth inhibition of human LOXIMVI cells at 10 uM incubated for 48 hrs by sulforhodamine B assay relative to control; details: read-out: GI; in short: as §2
SNB-75 = test: Growth inhibition of human SNB75 cells at 10 uM incubated for 48 hrs by sulforhodamine B assay relative to control; details: SNB-75, 48 h, read-out: GI; in short: as §1
HT-29 = test: Growth inhibition of human HT-29 cells at 10 uM incubated for 48 hrs by sulforhodamine B assay relative to control; details: HT-29, 48 h, read-out: GI; in short: as §2
UACC-257 = test: Growth inhibition of human UACC257 cells at 10 uM incubated for 48 hrs by sulforhodamine B assay relative to control; details: UACC-257, 48 h, read-out: GI; in short: as §1
NCI-H23 = test: Growth inhibition of human NCI-H23 cells at 10 uM incubated for 48 hrs by sulforhodamine B assay relative to control; details: NCI-H23, 48 h, read-out: GI; in short: as §2

Row | Structure (SMILES) | inhibition of growth at 10 µM (U-251) [%] | inhibition of growth at 10 µM (MCF7) [%] | inhibition of growth at 10 µM (A549) [%] | inhibition of growth at 10 µM (T47D) [%] | inhibition of growth at 10 µM (UACC-62) [%] | inhibition of growth at 10 µM (786-0) [%] | inhibition of growth at 10 µM (SNB-19) [%] | inhibition of growth at 10 µM (MDA-MB-231) [%] | inhibition of growth at 10 µM (NCI-H522) [%] | inhibition of growth at 10 µM (UO-31) [%] | inhibition of growth at 10 µM (HL-60(TB)) [%] | inhibition of growth at 10 µM (NCI/ADR-RES) [%] | inhibition of growth at 10 µM (OVCAR-5) [%] | inhibition of growth at 10 µM (TK-10) [%] | inhibition of growth at 10 µM (HCT-116) [%] | inhibition of growth at 10 µM (Hs-578T) [%] | inhibition of growth at 10 µM (HCT-15) [%] | inhibition of growth at 10 µM (ACHN) [%] | inhibition of growth at 10 µM (SR) [%] | inhibition of growth at 10 µM (MDA-MB-435) [%] | other results
1 | CCOC(=O)C1=C(C)NC(SCc2nnc(-c3ccc(Cl)cc3)o2)=NC1c1ccc(Br)cc1 (centres undefined) | 34.3 | 55.2 | 37.6 | 52 | 44.7 | 15.1 | 28 | 40.2 | 32.4 | 47.6 | 77.5 | 32.5 | < 10 | 20.1 | 51.4 | 12.9 | 34.9 | 30.3 | 61.2 | 34.9 | inhibition of growth at 10 µM (SK-MEL-28): 18.7%; inhibition of growth at 10 µM (SK-MEL-2): < 10%; inhibition of growth at 10 µM (CCRF-CEM): 56.6%; inhibition of growth at 10 µM (OVCAR-4): 30.4%; inhibition of growth at 10 µM (SF-539): 11.3%; inhibition of growth at 10 µM (LOX IMVI): 25.1%; inhibition of growth at 10 µM (SNB-75): 32.3%; inhibition of growth at 10 µM (HT-29): 21.3%; inhibition of growth at 10 µM (UACC-257): 27%; inhibition of growth at 10 µM (NCI-H23): 24.3%
2 | CCOC(=O)C1=C(C)NC(SCc2nnc(-c3ccc(Cl)cc3)o2)=NC1c1ccc(F)cc1 (centres undefined) | 10.1 | 13.3 | 11.7 | 27.1 | 10.7 | 10.7 | 11.6 | < 10 | 17.5 | 22.2 | 23.5 | < 10 | < 10 | 13.9 | 21.7 | < 10 | 15.8 | < 10 | 16.7 | < 10 | inhibition of growth at 10 µM (SK-MEL-28): < 10%; inhibition of growth at 10 µM (SK-MEL-2): < 10%; inhibition of growth at 10 µM (CCRF-CEM): 16.9%; inhibition of growth at 10 µM (OVCAR-4): < 10%; inhibition of growth at 10 µM (SF-539): < 10%; inhibition of growth at 10 µM (LOX IMVI): < 10%; inhibition of growth at 10 µM (SNB-75): < 10%; inhibition of growth at 10 µM (HT-29): 10.3%; inhibition of growth at 10 µM (UACC-257): < 10%; inhibition of growth at 10 µM (NCI-H23): < 10%
3 | CCOC(=O)C1=C(C)NC(SCc2nnc(-c3ccc(Cl)cc3)o2)=NC1c1cccc(Cl)c1 (centres undefined) | < 10 | 32 | 29.5 | 69.2 | 26.6 | 43 | 10.4 | 18.9 | 74.6 | 35.9 | 80.4 | 21.3 | 10.5 | 30.3 | 56.5 | < 10 | 29.5 | < 10 | 16.4 | < 10 | inhibition of growth at 10 µM (SK-MEL-28): < 10%; inhibition of growth at 10 µM (SK-MEL-2): 39.9%; inhibition of growth at 10 µM (CCRF-CEM): 38.2%; inhibition of growth at 10 µM (OVCAR-4): 16.9%; inhibition of growth at 10 µM (SF-539): < 10%; inhibition of growth at 10 µM (LOX IMVI): 17.7%; inhibition of growth at 10 µM (SNB-75): 16.8%; inhibition of growth at 10 µM (HT-29): 46.4%; inhibition of growth at 10 µM (UACC-257): 22.2%; inhibition of growth at 10 µM (NCI-H23): < 10%
4 | CC(=O)C1=C(C)NC(SCc2nnc(-c3ccc(Cl)cc3)o2)=NC1c1ccc(Cl)cc1 (centres undefined) | 14.8 | 16.4 | 21.4 | 39.5 | 27.7 | 12.6 | 16.6 | 27 | 20.9 | 43.6 | 40.3 | < 10 | < 10 | 13.1 | 25.8 | < 10 | 11 | 13.5 | 37.8 | < 10 | inhibition of growth at 10 µM (SK-MEL-28): < 10%; inhibition of growth at 10 µM (SK-MEL-2): < 10%; inhibition of growth at 10 µM (CCRF-CEM): 20.9%; inhibition of growth at 10 µM (OVCAR-4): < 10%; inhibition of growth at 10 µM (SF-539): < 10%; inhibition of growth at 10 µM (LOX IMVI): < 10%; inhibition of growth at 10 µM (SNB-75): 28.1%; inhibition of growth at 10 µM (HT-29): < 10%; inhibition of growth at 10 µM (UACC-257): < 10%; inhibition of growth at 10 µM (NCI-H23): < 10%
5 | CC(=O)C1=C(C)NC(SCc2nnc(-c3ccc(C)cc3)o2)=NC1c1ccc(F)cc1 (centres undefined) | < 10 | < 10 | < 10 | 25.6 | 15.4 | 15.4 | < 10 | < 10 | 14.1 | 16.4 | 19.2 | < 10 | 10.4 | 14.4 | < 10 | < 10 | < 10 | < 10 | 19.1 | < 10 | inhibition of growth at 10 µM (SK-MEL-2): < 10%; inhibition of growth at 10 µM (CCRF-CEM): 11.9%; inhibition of growth at 10 µM (OVCAR-4): < 10%; inhibition of growth at 10 µM (SF-539): < 10%; inhibition of growth at 10 µM (LOX IMVI): < 10%; inhibition of growth at 10 µM (SNB-75): < 10%; inhibition of growth at 10 µM (HT-29): < 10%; inhibition of growth at 10 µM (UACC-257): < 10%; inhibition of growth at 10 µM (NCI-H23): < 10%
